Results published in ChEMBL document CHEMBL3085673, “The design of a novel series of muscarinic receptor antagonists leading to AZD8683, a potential inhaled treatment for COPD” (Bioorg Med Chem Lett, 2013).

Legend:
[1] = target: Muscarinic acetylcholine receptor M3 (Cavia porcellus, UniProt Q8VH26); test: Antagonist activity at M3 receptor in Dunkin-Hartley guinea pig trachea assessed as inhibition of methacholine-induced airway smooth muscle contraction after 1 to 4 hrs; conditions: read-out: pA2 (converted)
Muscarinic acetylcholine receptor M3 (Cavia porcellus, UniProt Q8VH26), sequence (Q8VH26 whole entry): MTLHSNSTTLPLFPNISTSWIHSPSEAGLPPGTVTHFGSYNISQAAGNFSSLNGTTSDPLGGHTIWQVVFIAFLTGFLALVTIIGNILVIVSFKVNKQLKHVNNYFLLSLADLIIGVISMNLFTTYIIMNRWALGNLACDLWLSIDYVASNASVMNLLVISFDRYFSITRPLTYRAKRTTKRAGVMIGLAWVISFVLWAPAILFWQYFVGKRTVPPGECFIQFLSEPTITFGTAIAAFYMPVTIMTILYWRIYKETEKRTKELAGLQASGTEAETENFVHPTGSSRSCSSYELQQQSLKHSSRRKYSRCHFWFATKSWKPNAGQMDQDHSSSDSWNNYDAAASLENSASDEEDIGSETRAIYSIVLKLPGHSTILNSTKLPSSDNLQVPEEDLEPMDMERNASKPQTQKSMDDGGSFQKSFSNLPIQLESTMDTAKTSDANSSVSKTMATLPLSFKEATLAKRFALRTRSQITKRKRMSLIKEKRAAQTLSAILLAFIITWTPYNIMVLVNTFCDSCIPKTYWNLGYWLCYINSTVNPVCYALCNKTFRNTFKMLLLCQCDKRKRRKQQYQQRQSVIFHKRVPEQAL
Procedure, shortened: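 Isolated guinea pig tracheal rings equilibrated 1 h, re-tensioned to 1 g, primed with methacholine, then a cumulative methacholine curve (3 × 10^-9 to 3 × 10^-5 M). Vehicle or compound equilibrated 1 or 4 h before a second curve (3 × 10^-9 to 1 × 10^-3 M final). Isometric force as % of curve-1 maximum. pA2 calculated from vehicle and test A50 values; n = 2.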

[2] = Plasma protein binding in human; type: ADME, cell-free; conditions: read-out: PPB (converted)
[3] = target: Muscarinic acetylcholine receptor M3 (Homo sapiens, UniProt P20309); test: Displacement of [3H]NMS from recombinant human M3 receptor expressed in CHO-K1 cells after 16 hrs by SPA method; type: cell-based
Muscarinic acetylcholine receptor M3 (Homo sapiens, UniProt P20309), sequence (P20309 whole entry): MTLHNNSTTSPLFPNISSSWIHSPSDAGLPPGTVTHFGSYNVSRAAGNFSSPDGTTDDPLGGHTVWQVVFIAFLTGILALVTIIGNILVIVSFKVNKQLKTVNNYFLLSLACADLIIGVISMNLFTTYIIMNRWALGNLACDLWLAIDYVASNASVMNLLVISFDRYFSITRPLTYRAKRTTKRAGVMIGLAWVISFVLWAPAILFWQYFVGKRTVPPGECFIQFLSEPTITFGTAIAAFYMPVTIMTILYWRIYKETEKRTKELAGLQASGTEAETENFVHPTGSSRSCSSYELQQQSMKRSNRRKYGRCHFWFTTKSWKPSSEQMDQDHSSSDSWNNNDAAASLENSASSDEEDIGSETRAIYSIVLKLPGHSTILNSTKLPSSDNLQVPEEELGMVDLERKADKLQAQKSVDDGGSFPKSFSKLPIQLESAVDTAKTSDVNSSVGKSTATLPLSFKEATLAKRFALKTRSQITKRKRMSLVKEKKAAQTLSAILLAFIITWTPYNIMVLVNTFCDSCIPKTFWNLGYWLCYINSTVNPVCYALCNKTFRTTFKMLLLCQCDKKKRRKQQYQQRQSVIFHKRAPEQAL
Procedure, shortened: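 Nonspecific binding defined with atropine 1 µM; eight total-binding replicates per plate. Incubated at room temperature at least 16 h to equilibrium before counting; n ≥ 2.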

[4] = Half life in guinea pig lung administered via intratracheal instillation at 1 ug/kg by HPLC-MS analysis; type: ADME, tissue-based, Cavia porcellus; conditions: inhaled or intranasal, 0.001 mg/kg
Procedure, shortened: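 Halothane-anaesthetised guinea pigs given 1 μg/kg by intratracheal instillation. Lungs collected at 0.25-24 h after barbiturate overdose, homogenised in phosphate buffer and added to ice-cold methanol. Supernatant analysed by mass spectrometry/HPLC.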

Cavia porcellus [5] = test: Inhibition of methacholine-induced bronchoconstriction in Dunkin-Hartley guinea pig administered via intratracheal/intranasal after 48 hrs relative to control; type: functional
Procedure, shortened: (§1)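 Dunkin-Hartley guinea pigs dosed in 0.9% saline by intratracheal or intranasal microsprayer under halothane. At 2, 4, 24 or 48 h, animals were terminally anaesthetised with pentobarbitone and ventilated at 60 breaths/min, 2 mL tidal volume. Peak respiratory resistance measured after IV methacholine 10 μg/kg. Percent inhibition calculated against a time-matched vehicle group. For duration, dosing was at the ED80 dose, measured or predicted from trachea potency.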

[6] = Intrinsic clearance in human liver microsomes; type: ADME; conditions: read-out: CLH
Cavia porcellus [7] = test: Inhibition of methacholine-induced bronchoconstriction in Dunkin-Hartley guinea pig administered via intratracheal/intranasal after 2 to 4 hrs relative to control; type: functional; conditions: inhaled or nasal; procedure, shortened: as §1
Cavia porcellus [8] = test: Toxicity in guinea pig assessed as reduction of pilocarpine-induced salivation administered via intranasal administered for 4 hrs followed by pilocarpine challenge measured every 5 mins for 15 mins; type: organism-based
Procedure, shortened: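 Compound or vehicle given intranasally under halothane. At 4 h, animals were anaesthetised with urethane and the mouth dried with gauze for 5 min. Baseline saliva taken on a pre-weighed pad over 5 min. Pilocarpine 0.6 mg/kg given subcutaneously, then pads replaced every 5 min for 15 min and saliva quantified by pad weight gain.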

Cavia porcellus [9] = test: Inhibition of methacholine-induced bronchoconstriction in Dunkin-Hartley guinea pig administered via intratracheal/intranasal after 24 hrs relative to control; type: functional; procedure, shortened: as §1
[10] = Therapeutic index, ratio of ED80 for methacholine-induced bronchoconstriction in Dunkin-Hartley guinea pig to EC50 for reduction of pilocarpine-induced salivation in guinea pig; type: organism-based, Cavia porcellus; conditions: in vivo, read-out: TI

| SMILES | Kb [1] | fraction unbound [2] | IC50 [3] | half-life [4] | inhibition (INH) (Cavia porcellus [5]) | microsomal CLint [6] | ED80 (Cavia porcellus [7]) | EC50 (Cavia porcellus [8]) | inhibition (INH) (Cavia porcellus [9]) | selectivity ratio [10] |
| --- | --- | --- | --- | --- | --- | --- | --- | --- | --- | --- |
| O=C(O[C@H]1C[N+]2(Cc3nc(-c4ccccc4)no3)CCC1CC2)C1(C2=CC=CC2)CCCCCC1 | 0.398 nM | 0.01 | 0.158 nM | 1020 min | 0% | 102 µL/min/mg | 3 µg/kg |  |  |  |
| O=C(O[C@H]1C[N+]2(Cc3cc(-c4ccccc4)no3)CCC1CC2)C1(C2=CC=CC2)CCCCCC1 | 0.316 nM | 0.01 | 0.251 nM | 990 min | 0% | 63 µL/min/mg | 3 µg/kg | > 30 µg/kg |  |  |
| O=C(C[N+]12CCC(CC1)[C@@H](OC(=O)C1(C3=CC=CC3)CCCCCC1)C2)Nc1ccon1 | 0.02 nM | 0.18 | < 0.0631 nM | 1140 min |  | 150 µL/min/mg | 1 µg/kg | > 10 µg/kg | 0% |  |
| O=C(C[N+]12CCC(CC1)[C@@H](OC(=O)C1(C3=CC=CC3)CCCCCC1)C2)Nc1ccc(Cl)nn1 | 0.2 nM | 0.04 | 0.2 nM | 3400 min |  |  | 3 µg/kg | > 30 µg/kg | 89% | ≥ 10 |
| O=C(C[N+]12CCC(CC1)[C@@H](OC(=O)C1(C3=CC=CC3)CCCCCC1)C2)Nc1cnccn1 | 0.126 nM | 0.075 | < 0.126 nM | 1380 min | 73% | 43 µL/min/mg | 1 µg/kg | > 10 µg/kg | 88% | ≥ 10 |
| C[N+]1(C)[C@@H]2C[C@@H](OC(=O)C(O)(c3cccs3)c3cccs3)C[C@H]1[C@@H]1O[C@@H]12.O.[Br-] [TIOTROPIUM BROMIDE] |  |  |  |  | 69% |  | 0.3 µg/kg | < 0.3 µg/kg | >80% |  |
| O=C(C[N+]12CCC(CC1)[C@@H](OC(=O)C1(C3=CC=CC3)CCCCCC1)C2)Nc1ccccn1 | 0.398 nM | 0.04 | 0.158 nM | 1540 min | 84% | 55 µL/min/mg | 1 µg/kg | > 30 µg/kg |  | ≥ 10 |
| O=C(O[C@H]1C[N+]2(Cc3nnc(-c4ccccc4)o3)CCC1CC2)C1(C2=CC=CC2)CCCCCC1 | 0.2 nM | 0.035 | 0.316 nM | 1320 min | 0% | 97 µL/min/mg | 3 µg/kg | > 30 µg/kg |  |  |
| O=C(O[C@H]1C[N+]2(CCCOc3ccccc3)CCC1CC2)C1(C2=CC=CC2)CCCCCC1 | 0.794 nM | 0.085 | 0.0631 nM | 612 min |  | 75 µL/min/mg | 3 µg/kg |  | 31% |  |
| O=C(O[C@H]1C[N+]2(CCCc3ccncc3)CCC1CC2)C1(C2=CC=CC2)CCCCCC1 | 0.126 nM | 0.12 | < 0.0398 nM | 1140 min |  | 57 µL/min/mg | 1 µg/kg |  | 0% |  |
| Cc1cc(NC(=O)C[N+]23CCC(CC2)[C@@H](OC(=O)C2(C4=CC=CC4)CCCCCC2)C3)no1 | 0.251 nM | 0.03 | 0.158 nM | 1600 min |  | 26 µL/min/mg | 3 µg/kg | > 30 µg/kg | 56% | ≥ 10 |
| Cc1cc(CCC[N+]23CCC(CC2)[C@@H](OC(=O)C2(C4=CC=CC4)CCCCCC2)C3)ccn1 | 0.158 nM | 0.03 | < 0.0316 nM | 2620 min |  | 135 µL/min/mg | 1 µg/kg |  | 0% |  |
